High-throughput results as filed in PubChem.
Only some compounds are listed: those with a hit (about 4.1% of all), similar ones and a draw of the others.
H9c2 TAG inh = triacylglycerol accumulation inhibition; H9c2 cells, Nile Red lipid (TAG) fluorescence; cells loaded with 200 µM oleic acid; inhibition, % at 12.5 µM; 230,000 tested, 0.66% active;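 active = pattern-corrected inhibition of lipid staining of at least 50% with the nuclear-stain viability signal not falling by more than 50%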;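 note: 0% = DMSO wells and 100% = triacsin C control wells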
SMARCA2 act = activators of SMARCA2 function; MG213 cells, MMTV-luciferase reporter, dexamethasone, overnight; 370,000 tested, 1% active; AID 652017; activation, % at 9.1 µM; in the data active = activation above about 7.8%;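 note: 0% = vehicle wells and 100% = reference activator wells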
Efflux pump mplx = inhibitors of Candida antifungal efflux pumps expressed in yeast | AID 485275 | S. cerevisiae Candida pump triplex, Nile Red efflux | inhibition, % at 10 µM | 330,000 tested, 0.44% active;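 active = plate passing quality check with inhibition over a set limit, or well fluorescence over plate mean plus 4 SD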;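 note: Nile Red retained in pooled yeast measured as flow cytometry median fluorescence; 0% = buffer negative control and 100% = Enniatin B positive control; higher means more Nile Red kept so more efflux inhibition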
AHR activator = activates the human aryl hydrocarbon receptor | P35869 | AHR-responsive luciferase reporter cells, luminescence | activation, % at 5 µM | 320,000 tested, 2.5% active; in the data active = activation above about 47%;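 note: 0% = vehicle wells and 100% = reference agonist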
Target sequence (P35869 whole entry, looked up): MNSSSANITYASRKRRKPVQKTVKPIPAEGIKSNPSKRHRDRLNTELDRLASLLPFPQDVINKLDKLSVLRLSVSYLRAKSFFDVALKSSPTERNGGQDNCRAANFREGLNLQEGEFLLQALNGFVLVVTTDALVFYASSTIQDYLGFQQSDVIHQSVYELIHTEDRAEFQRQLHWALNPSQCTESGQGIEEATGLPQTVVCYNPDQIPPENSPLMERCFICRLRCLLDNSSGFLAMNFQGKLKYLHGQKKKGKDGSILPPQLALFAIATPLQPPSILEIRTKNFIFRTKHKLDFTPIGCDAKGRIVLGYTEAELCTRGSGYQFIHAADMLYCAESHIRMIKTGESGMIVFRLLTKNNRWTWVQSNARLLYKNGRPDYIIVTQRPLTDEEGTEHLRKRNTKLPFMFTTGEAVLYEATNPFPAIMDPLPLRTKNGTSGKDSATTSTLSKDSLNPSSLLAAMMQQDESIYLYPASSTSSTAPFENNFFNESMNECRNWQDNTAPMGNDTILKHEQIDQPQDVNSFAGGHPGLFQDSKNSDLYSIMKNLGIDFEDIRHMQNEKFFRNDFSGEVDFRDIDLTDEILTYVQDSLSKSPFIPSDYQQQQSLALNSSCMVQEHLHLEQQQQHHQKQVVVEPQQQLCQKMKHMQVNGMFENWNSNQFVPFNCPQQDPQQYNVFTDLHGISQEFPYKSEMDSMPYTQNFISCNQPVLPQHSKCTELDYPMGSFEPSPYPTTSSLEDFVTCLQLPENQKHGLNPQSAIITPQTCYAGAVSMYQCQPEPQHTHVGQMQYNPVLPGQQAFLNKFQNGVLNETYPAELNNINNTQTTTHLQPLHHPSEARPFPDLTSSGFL
TbMetRS inhib = blocks T. brucei methionyl-tRNA synthetase activity. 360,000 tested, 0.4% active. purified T. brucei MetRS, ATP depletion, Kinase-Glo luminescence. inhibition, % at 11.9 µM;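 active = inhibition above a per-plate cutoff of the control wells' mean inhibition plus 3 SD, cut at about 5.5% in these data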;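 note: 0% = DMSO wells median and 100% = median of wells with control inhibitor compound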
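Material – parasite MetRS enzyme · Medium – HEPES-MgCl2-KCl buffer plus DTT, spermine, BSA, pyrophosphatase · Reagent – ATP, methionine and E. coli bulk tRNA substrates · Times – 15 min enzyme-compound preincubation, 2 h reaction, 10 min detection, 25 °C · Measured by – luminescence of leftover ATP · Evaluation – percent inhibition relative to median high and low control wells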
Cmpd fluor yeast = counter-screen for efflux pump inhibitors: compound fluorescence | fluorescence ratio to DMSO, % at 10 µM | S. cerevisiae AD/pABC3, flow cytometry | shares compounds with Efflux pump mplx | 1,700 tested, 4% active;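 active = fluorescence ratio to DMSO above its plate's cutoff, the plate mean ratio plus 5 SD, cut at about 210% in these data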;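 note: unstained yeast with no Nile Red so the signal is compound autofluorescence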
CaMdr1 efflux inh = blocks the Candida albicans Mdr1 efflux pump in yeast; shares compounds with Efflux pump mplx; S. cerevisiae AD/CaMDR1, Nile Red efflux, flow cytometry; inhibition, % at 10 µM; 1,700 tested, 1% active; AID 588518; in the data active = inhibition above about 26%;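 note: 0% = DMSO vehicle and 100% = reference inhibitor; higher means more Nile Red retained so more efflux inhibition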
CaCdr2 efflux inh = blocks the Candida albicans Cdr2 efflux pump in yeast. shares compounds with Efflux pump mplx. S. cerevisiae AD/CaCDR2, Nile Red retention, flow cytometry. Nile Red retention ratio vs DMSO, % at 10 µM. 1,700 tested, 4% active; in the data active = Nile Red retention ratio vs DMSO above about 190%;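 note: higher ratio means more blocking of Cdr2 efflux of the dye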
Cdr1 pump inh = inhibitors of Candida albicans Cdr1 efflux pump; shares compounds with Efflux pump mplx; 1,700 tested, 1% active; S. cerevisiae AD/CaCDR1, Nile Red efflux, flow cytometry; inhibition, % at 10 µM; AID 588522;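 active = inhibition above the screen-wide mean plus twice its standard deviation, cut at about 32% in these data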
* = called active by the depositor; / = no result shown; + = active, no number.

SMILES	H9c2 TAG inh	SMARCA2 act	Efflux pump mplx	AHR activator	TbMetRS inhib	Cmpd fluor yeast	CaMdr1 efflux inh	CaCdr2 efflux inh	Cdr1 pump inh
CCOC(=O)N1CCN(C(=S)NC(=O)c2ccc(F)c(F)c2)CC1	4.4	-4.6	1.6*	-0.5	-0.5	95.3	-0.1	103.6	0.1
CCOC(=O)[C@@]12CN(C(=O)OC(C)(C)C)CC=C1N(Cc1ccc(OC)cc1)C(=O)[C@H]2CC(=O)NCC1CCCCC1	/	-2.5	/	/	/	/	/	/	/
CCN(CCS(=O)(=O)c1ccc(Cl)cc1)C(=O)Nc1ccccc1	-2.1	-1.7	0.0	0.5	-0.1	/	/	/	/
Cc1ccc(CN2CCCCC(NC(=O)c3cccc(C(F)(F)F)c3)C2=O)cc1 (stereo unspecified)	/	-2.5	/	/	/	/	/	/	/
CC(C)(C)c1ccc(C2=CC(c3ccccc3F)n3ncnc3N2)cc1 (stereo unspecified)	18.4	5.0	0.2	26.5	-0.5	/	/	/	/
C=CCn1cc(/C=C/c2cc[n+](C)cc2)c2ccccc21	/	-3.7	1.1	15.0	-0.7	289.3*	-0.1	114.1	0.0
Cc1ccc2c(c1)[C@H]1[C@H](CO2)[C@H](c2ccccc2)[C@]2(C)C(=O)Nc3cc(F)c(F)cc3C(=O)N12	44.2	0.4	-0.1	-0.3	0.3	101.4	-0.2	97.7	0.0
CCOc1ncccc1C(=O)OCc1ccc(C(=O)OC)cc1	4.8	4.8	1.4*	2.5	-1.3	118.0	0.2	122.6	0.0
COc1cccc(NC(=O)CN(C)CC(=O)Nc2ccc3c(c2)OCO3)c1	5.3	1.8	-0.1	3.5	-0.1	/	/	/	/
COc1ccc2c(-c3ccc(OCCN4CCOCC4)cc3)c(-c3ccccc3OC)sc2c1	0.9	/	0.5	/	-2.1	104.6	-0.2	93.5	0.1
O[C@H](COc1ccc(F)cc1)CN1CCC(C(O)(c2ccccc2)c2ccccc2)CC1	/	3.3	/	/	/	/	/	/	/
CN1C(=O)c2cc(NC(=O)c3ccccc3)ccc2OC[C@H]2O[C@@H](CC(=O)NCC3CC3)CC[C@@H]21	/	-0.7	/	/	/	/	/	/	/
O=C(NNC1=C(C(=O)C(F)(F)F)CCC1)c1cccc(Cl)c1	/	2.5	-0.1	2.8	-0.8	/	/	/	/
N=C(N)SCC1=CCS(=O)(=O)C1	9.4	3.6	0.8*	4.5	-0.4	101.4	-0.1	95.6	-0.1
COC(=O)c1cccc(Cn2ccc3ccc(-c4ccc5ccn(C(=O)c6ccccc6)c5c4)cc32)c1	/	-2.1	/	/	/	/	/	/	/
COC(=O)[C@H]1C[C@@]2(C3C=CC=C3)c3ccccc3N[C@H]2N1	/	-2.1	/	/	/	/	/	/	/
CCC(=O)Nc1nc(C)c(-c2csc(Nc3cccc(O)c3)n2)s1	/	-2.3	-0.1	41.5	-0.7	/	/	/	/
CC(=O)OCCCNc1cc(Sc2ccc(C)cc2)c2nonc2c1[N+](=O)[O-]	/	-1.0	12.7*	-0.9	0.7	88.0	-0.2	102.9	0.5
CC(=O)c1cc(Cl)ccc1OC(=O)c1ccco1	/	-1.0	0.1	16.2	-0.4	/	/	/	/
COc1cccc(C(=O)COc2ccc3c(C)c(Cc4ccccc4)c(=O)oc3c2)c1	/	-1.1	7.5*	3.3	-1.0	103.0	0.0	95.6	0.0
COc1ccc(-c2sc3ccc(OC)cc3c2-c2ccc(OCCN3CCOCC3)cc2)cc1	-9.4	/	51.9*	/	-2.7	99.8	15.8	95.6	55.1*
COC(=O)[C@H](C(C)C)N(Cc1cn(Cc2ccccc2)nn1)S(=O)(=O)c1ccccc1Br	/	1.9	/	/	/	/	/	/	/
Cc1ccc(Cn2nnc3c(=O)[nH]c(C4CCN(S(=O)(=O)c5ccc(C)cc5)CC4)nc32)cc1	/	2.4	0.1	1.4	-0.8	100.3	-0.3	111.6	0.7
COc1ccc2c(-c3ccc(OCCN4CCCCC4)cc3)c(-c3ccccc3OC)sc2c1	33.2	/	0.8	/	-1.8	100.2	-0.2	99.3	-0.5
O=C(COC(=O)c1cccc(Cl)c1)NCCN1C(=O)CSC1=O	/	-2.4	0.0	1.0	-1.4	95.5	-0.3	89.9	-0.1
SMILES	H9c2 TAG inh	SMARCA2 act	Efflux pump mplx	AHR activator	TbMetRS inhib	Cmpd fluor yeast	CaMdr1 efflux inh	CaCdr2 efflux inh	Cdr1 pump inh
O=[N+]([O-])c1cccc(-c2nc3ccccc3s/c2=N/O)c1	/	-1.2	0.7*	31.2	0.2	116.4	0.2	116.2	0.5
Cc1cc(C(=O)N/N=C/c2cccc([N+](=O)[O-])c2)c2ccccc2n1	/	-1.9	8.3*	4.5	0.3	845.4*	60.3*	113.8	1.9
Cc1cc2nc3ccc(N(C)C)cc3nc2cc1N	-45.3	7.1	1.6*	11.4	0.4	132.0	0.0	112.2	0.0
COC(=O)[C@]12C[C@H](CC(=O)NCc3cccc4ccccc34)C(=O)N(CCc3ccc(OC)c(OC)c3)C1=C[C@H](C(C)C)O[C@@H]2C1CC1	/	-0.9	/	/	/	/	/	/	/
CC(C)n1cc(/C=C/c2cc[n+](C)cc2)c2ccccc21	-43.9	-3.2	/	/	1.9	472.1*	1.2	95.4	0.5
CC(C)C(=O)N1CCC2(CC1)Oc1ccc(Cl)cc1C(=O)C21CC(c2ccccc2)=NO1 (stereo unspecified)	7.0	-1.3	0.4	-4.2	-0.3	/	/	/	/
O=C(COC(=O)c1ccc(Cl)cc1O)NCCN1C(=O)CSC1=O	10.5	0.5	0.1	-1.0	0.0	108.3	0.0	112.0	0.0
COc1ccc(N(CC(=O)Nc2ccc(C(C)C)cc2)S(=O)(=O)c2c(C)noc2C)cc1	/	-3.8	-0.1	5.8	-0.3	/	/	/	/
O=C(c1ccoc1)N1CCC2(CC1)Oc1ccc(F)cc1C(=O)C21CC(c2ccc(Cl)cc2)=NO1 (stereo unspecified)	0.6	-0.1	5.5*	11.6	0.0	106.7	6.5	110.3	52.9*
Cc1ccc(-c2csc(/C(C#N)=C/Nc3ccccc3SC(F)(F)F)n2)c(C)c1	/	0.8	0.5*	1.8	-0.2	162.6	2.9	116.4	1.0
CC(=O)c1ccc(NC(=O)c2ccc(NC(=O)c3ccco3)cc2)cc1	14.1	/	6.2*	-6.3	-0.2	92.1	0.3	106.3	0.1
C/C=C/C(=O)N1CCC(C(=O)NC2CCCc3ccccc32)CC1 (stereo unspecified)	/	-5.5	/	/	/	/	/	/	/
CCOC(=O)c1ccccc1NC(=O)c1cn(-c2ccc(OC)cc2)c(=O)c2ccccc12	5.2	-1.4	15.2*	2.2	0.0	93.7	0.1	101.5	0.0
CC(C)(C)c1ccc(-n2ncc3c2CCCC3NC(=O)c2cnccn2)cc1 (stereo unspecified)	/	1.8	0.5*	12.5	-1.0	106.7	-0.1	98.1	-0.1
COc1ccc(NC(=O)Cc2ccccc2)cn1	-18.3	1.7	0.2	3.1	-0.3	/	/	/	/
COC(=O)c1ccc(/C=C(\C#N)c2nc3ccccc3s2)cc1	-1.5	2.0	0.0	10.3	-1.3	101.8	-0.1	120.5	0.0
N#Cc1cc(C(=O)c2cc(F)ccc2O)cn(-c2nccs2)c1=O	/	-0.6	6.7*	31.9	-0.3	210.1*	2.3	95.1	1.4
